# Measured values published in ChEMBL document CHEMBL4513216, “Probing the Open Global Health Chemical Diversity Library for Multistage-Active Starting Points for Next-Generation Antimalarials” (ACS Infect Dis, 2020).
# Assay: Toxicity liver stage against HepG2, at 10uM
# Format: cell-based
# Parameters: test concentration 10 uM, cell line HepG2-A16-CD81EGFP
# Details: human, HepG2-A16-CD81EGFP cells; read-out: INHIBITION
# Method in brief: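 Uninfected HepG2-A16-CD81EGFP cells, 3 × 10^3 per well, 1536-well, plated on prespotted compound at 10 μM final, parasite-free screening media added to match infected plates; puromycin 10 μM positive, DMSO 0.5% negative; run in parallel with 48 h PbLuc assay at 37 °C, 5% CO2; viability by CellTiter-Glo luminescence, normalized to controls.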
row,SMILES,cytotoxicity at 10 µM
1,COc1cccc(CNC(=O)CCNS(=O)(=O)c2ccc(C)cc2)c1,-137%
2,O=C(NC[C@H]1OC[C@@H](NCc2ccccn2)[C@@H]1O)N1CCOCC1,0.15%
3,COC(=O)CC(c1ccc(O)c(Cl)c1)c1oc(C)cc(=O)c1O (stereo unspecified),-8.59%
4,O=c1nc(SCc2ccncc2)c2c(n1CCO)CCC2,6.9%
5,O=C(c1cn(-c2cc(N3CCSCC3)ncn2)cn1)N1CCOCC1,14.9%
6,COCCN(Cc1ccoc1)S(=O)(=O)c1ccc(F)c(Cl)c1,-7.93%
7,CCC(CC)C(=O)N1CCOC2(CNC2)C1,-0.184%
8,Cc1ccccc1N1CC2(CCN(S(=O)(=O)c3ccccc3)C2)CC1=O (stereo unspecified),6.24%
9,O=C(c1n[nH]c2c1CCN(Cc1nccs1)C2)N1CCOCC1,-144%
10,Cc1ccc2c(n1)N(CCn1cccn1)CCN(C(=O)NC(C)C)C2,13.3%
11,COCCn1cc2c(n1)C(CNS(C)(=O)=O)OCC2 (stereo unspecified),0.763%
12,CC(C)CCC(=O)N1CC[C@@H]2[C@H](CC1)N(S(C)(=O)=O)CCS2(=O)=O,3.7%
13,CCS(=O)(=O)N1CCC2(CC(=O)N(c3ccc4c(c3)OCO4)C2)C1 (stereo unspecified),9.17%
14,Cc1noc([C@H]2C[C@H]3OCC[C@H]3N(S(C)(=O)=O)C2)n1,-115%
15,COC[C@@]12CCO[C@@H]1CCN(C(=O)c1ccc(F)c(F)c1)C2,-2.59%
16,O=c1cc(Cn2ccnc2)nc2n1CCCN(Cc1ccncc1)C2,-0.559%
17,CC1CCc2nc(O)c(C(=O)NCc3ccncc3)cc2C1 (stereo unspecified),-1.37%
18,CCOc1ccc(CNCCCn2ccnc2)cc1Br,-6.81%
19,O=c1nc(CNc2ccccc2)[nH]n1Cc1ccccc1,4.13%
20,O=C(Cn1ccc2ccc(Br)cc21)NCc1ccc(C(=O)O)cc1,6.46%
21,CC(C)Oc1ccccc1C1CC(=O)Nc2c1cnn2C (stereo unspecified),2.09%
22,CCOCC1CN(Cc2ccoc2)Cc2ncn(CC3CC3)c21 (stereo unspecified),-14.5%
23,CCOc1cc(C(=O)n2cccn2)cc(OCC)c1OCC,2.83%

row,SMILES,cytotoxicity at 10 µM
1,CCCN(c1ccccc1C(=O)O)S(=O)(=O)c1cccc2cccnc12,-3.89%
2,CCC(Oc1ccccc1)c1nn2c(CN(CC)CC)nnc2s1 (stereo unspecified),4.91%
3,Cn1cc(CN2CCc3nc4sccc4c(=O)n3CC2)cn1,-2.19%
4,O=C(N[C@@H]1CCC[C@@H](N2CCOCC2)[C@@H]1O)c1cnn2cccnc12,-21.9%
5,Cc1noc(C)c1-c1ccc(C2CCCN2C(=O)c2cnn(C)c2)nc1 (stereo unspecified),-16.7%
6,Cc1ccc(C)c(SCC(=O)Nc2cccc(C(=O)N(C)C)n2)c1,-9.9%
7,COc1ncccc1C(=O)Nc1cccc(C[S+](C)[O-])c1C (stereo unspecified),2.28%
8,Cc1cc(F)cc(NC(=O)N(C)CC(C)(CO)CO)c1,-1.44%
9,CC(NC(=O)c1ccoc1)C(=O)N(C)Cc1ccsc1 (stereo unspecified),-1.77%
10,Cc1csc(CCNC(=O)c2ccc(N(C)C)c(F)c2)n1,7.15%
11,Cc1c(C(=O)N2CCC2(C)C)nnn1-c1cccc2cnccc12,-2.15%
12,COC(=O)CCCN(C)C(c1cccnc1)c1ccc(F)cc1F (stereo unspecified),-0.665%
13,Cc1ccc(CC(NC(=O)CCS(C)(=O)=O)c2ccccn2)cc1 (stereo unspecified),-11%
14,CC(Nc1ccc(Br)cc1)c1nc(C2CC2)no1 (stereo unspecified),6.27%
15,Cc1nnc(CN(Cc2cccc3c2OCO3)CC2CCCO2)n1C (stereo unspecified),3.93%
16,CC(Oc1ccc(OCc2ncc(C(C)C)o2)cc1)C(N)=O (stereo unspecified),-10.4%
17,O=C(CN1CC(n2cccn2)C1)NCC1(c2ccccc2)CCC1,-3.14%
18,CC(=O)NCCOc1c(C)cccc1C,-2.33%
19,O=C(Cn1cc(I)cn1)N1CCOCC1,-10.2%
20,COc1ccccc1NC(=O)NC(C)c1nc[nH]n1 (stereo unspecified),2.8%
21,Cc1cn(CC(=O)NCC(=O)NC2CC2)c2ccccc12,-0.966%
22,O=C(CSc1ccc2c(c1)OCCO2)NS(=O)(=O)c1ccccc1Cl,-4.46%
23,COCC(NC(=O)c1ccco1)c1cccc(C(F)(F)F)c1 (stereo unspecified),-3.96%

row,SMILES,cytotoxicity at 10 µM
1,CCCN(C)c1ccc(C(=O)Nc2c(C)nn(C(C)C)c2C)cc1,-2.84%
2,CC1CN(C)c2ccccc2CN1C(=O)c1ccncc1F (stereo unspecified),-16.9%
3,O=C(NCc1cccnc1)N1CCSCC1CCO (stereo unspecified),-1.46%
4,CCN(CCS(=O)(=O)CC)CC1CCCO1 (stereo unspecified),-0.157%
5,CC(C)c1nnc(NC(=O)N2CCCC2c2ccncc2)s1 (stereo unspecified),5.6%
6,Cc1cnc(C(C)(C)NC(=O)NCc2cccnc2OC(C)C)s1,8.46%
7,CN(CCNC(=O)N1CCCC1)C(=O)OC(C)(C)C,3.97%
8,CCOc1ccc(C#N)cc1NC(=O)N1CCC(n2cncn2)CC1,20.3%
9,CCOCCCNC(=O)NC(C)c1ccc(-n2cncn2)cc1 (stereo unspecified),3.31%
10,O=C(CCCc1ccccn1)N1CCOc2ccc(F)cc21,9.81%
11,CC1CN(Cc2ccccc2)CCCN1CCCS(C)(=O)=O (stereo unspecified),5.27%
12,O=C(NCc1ccncc1)N1CC(Cc2ccccc2F)C1,-8.85%
13,CNC(=O)C(C)CN(C)C(=O)Nc1cc(-n2cccc2)ccc1F (stereo unspecified),-5.28%
14,CN(C)C(=O)C1CCN(C(=O)c2c[nH]c3cc(Cl)ccc23)CC1,-0.983%
15,Cc1nccn1-c1cc(CNC(=O)C(C)(C)C)ccn1,-11.9%
16,COCCN1CCc2ncnc(NC3CC3)c2CC1,5.62%
17,COCC(=O)N1Cc2nccn2CC(CN(C)Cc2cccnc2)C1 (stereo unspecified),-76.2%
18,C[C@H](NS(C)(=O)=O)C(=O)NCc1cc(-c2ccco2)n(CC(F)(F)F)n1,-13%
19,CNS(=O)(=O)CCN1CC(c2ccccc2)(c2ccccc2)CCC1=O,-7.91%
20,COc1ncc(CN2CCOC(Cc3cccc4ccccc34)C2)cn1 (stereo unspecified),-3.94%
21,Cc1nc(C)c(CC(=O)N2CCCN(CC3CC3)C(C(C)C)C2)c(=O)[nH]1 (stereo unspecified),-153%
22,c1ccc(CCc2n[nH]c(C3CCC3)n2)cc1,-3.58%
23,Cc1cc(C)c(Cn2cncn2)cc1CN1CCC(CN)C1 (stereo unspecified),-11.3%

row,SMILES,cytotoxicity at 10 µM
1,COCc1cc(N(C)Cc2cc(C(C)(C)C)n[nH]2)ncn1,-1.15%
2,CC(=O)c1cccc(-c2c[nH]c(C)n2)c1,-0.916%
3,CCOC(=O)N1CCC(Nc2cc(CC)nc3c(C)c(C)nn23)CC1,11.8%
4,COCCCC1(C(=O)O)CCCN(Cc2cc3c(cc2C)OCCO3)C1 (stereo unspecified),-2.3%
5,Cc1cc(C)c(C(=O)N2CCn3nc(C(=O)NCCN(C)C)cc3C2)[nH]1,-0.53%
6,Cc1ccsc1CCNC(=O)CCC1CCCCN1C (stereo unspecified),-3.13%
7,COCC(=O)N1C[C@H]2CNC[C@@]2(C(=O)NCc2c(C)noc2C)C1,0.753%
8,O=C(CCNc1ncc2c(n1)CCN2c1ccccc1)N1CCCC1,9.5%
9,CN(Cc1ccc2nonc2c1)C(=O)CCc1cc2n(n1)CCCNC2,-9.46%
10,CCc1nc(C)sc1CN1CC[C@](O)(CC)[C@H](O)C1,-5.61%
11,Nc1cc(C(=O)NC2CCCN(CCCc3ccccc3)C2)ccn1 (stereo unspecified),8.01%
12,CN1CC(c2ccccc2)CC2(CCN(CC(=O)N(C)C)CC2)C1 (stereo unspecified),-12.5%
13,Cn1cnnc1C1CCCN(C(=O)NCCn2ccnc2)C1 (stereo unspecified),-2.74%
14,CC(C)c1nc(C2CCCN2C(=O)c2cnns2)no1 (stereo unspecified),-6.8%
15,O=C(c1ccc2c(c1)CCO2)N1CCN(c2cnccn2)CC1,-14.4%
16,CC(C)n1ccc(CN2CCOC(CNc3cccnn3)C2)n1 (stereo unspecified),-16.6%
17,Cc1ccn2ncc(C(=O)N3CCCC(n4ccnc4C)C3)c2n1 (stereo unspecified),-13.6%
18,CCC(C)(C)NC(=O)Cn1nc(C)nc1-c1ccccc1,-15.4%
19,CC(C)Cc1noc(CN2CCCC2c2noc(C3CC3)n2)n1 (stereo unspecified),-12.9%
20,O=C(CCn1cncn1)N1CCCC1c1noc(C2CC2)n1 (stereo unspecified),-23.3%
21,Fc1cccc(-n2ccc(CN3CCCC3Cn3cccn3)n2)c1 (stereo unspecified),-13.1%
22,COc1c(CNCc2ccc(S(C)(=O)=O)cc2)c(C)nn1C,-8.27%
23,COc1ccc(CCC(=O)N2CCCCC2Cn2cccn2)cc1F (stereo unspecified),-8.7%

row,SMILES,cytotoxicity at 10 µM
1,Cc1nc(CN2CCCC(N(C)Cc3nc(C)c(C)o3)C2)no1 (stereo unspecified),-6.6%
2,CC(=O)Nc1nc(C(=O)NC(C)c2ccc(F)c(F)c2)cs1 (stereo unspecified),-5.39%
3,Cc1ccc(-c2nc(CN3CCn4c(C)nnc4C3)cs2)o1,-19.2%
4,O=C(CN1CCCS1(=O)=O)NCCOc1ccc2c(c1)CCC2,-2.5%
5,Cn1cc([C@@H]2CN(S(=O)(=O)c3cccnc3)C[C@H]2N)c2ccncc21,-0.57%
6,CCOc1ccc(CNCCCn2ccnc2)cc1Cl,-9.51%
7,Cc1ccc(CN2Cc3c(C(=O)N4CCCC4)nn(C)c3C2)s1,-0.704%
8,O=C1CC2(CCCCN2CC2CC2)CN1c1ccccc1 (stereo unspecified),4.86%
9,Cc1ccc(C(=O)N2CCO[C@H]3[C@H](OCc4ccccn4)CC[C@@H]32)o1,-148%
10,Cc1ccc(CN2CCC3(CC2)C(=O)N(CC(C)C)CCN3C)s1,-3.63%
11,CC(=O)N1CCC[C@@H](NCc2cccc(F)c2)[C@@H]1c1ccc(C)s1,-24.2%
12,Cc1cccc(CN2C[C@@H]3CN(C(=O)NC(C)C)C[C@@H]3C2=O)n1,2.91%
13,O=C(CC1CC1)N1CC[C@H]2OCC[C@@]2(COc2ncccc2F)C1,-134%
14,Cc1ncsc1CN1C[C@@H](OCC(=O)N(C)C)[C@H]2OCCC[C@H]21,-139%
15,COc1ccc(CN2CC[C@H]3[C@H]2CC(=O)N3Cc2cccc(C)n2)cc1,1.2%
16,COc1ncccc1CN1C[C@@H]2COC[C@]2(COc2ccccn2)C1,-3.87%
17,CCOCC(=O)N1C[C@@H]2CC[C@H]1CN(C(=O)c1ccncc1)C2,0.0793%
18,CCNc1nc2cn(-c3ccc(C)c(C)c3)c(=O)c-2c[nH]1,0.255%
19,CSc1ncccc1C(=O)N1C[C@@H]2CC[C@H]1CN(C(C)=O)C2,4.99%
